Measurements from ChEMBL document CHEMBL1158577, “Role of hydrophobic substituents on the terminal nitrogen of histamine in receptor binding and agonist activity: development of an orally active histamine type 3 receptor agonist and evaluation of its antistress activity in mice” (J Med Chem, 2010).
Calls of active or inactive are those of the source. No cut-off for these calls is given here.

Legend:
Histamine H3 receptor [1] = target: T1, Histamine H3 receptor (Homo sapiens, UniProt Q9Y5N1); assay: Agonist activity at human recombinant histamine H3 receptor expressed in CHO cells assessed as [35S]GTPgammaS binding at 10 nM after 1 hr by liquid scintillation counting relative to (R)-alpha-methylhistamine; assay type: functional, cell-based
T1 sequence (Q9Y5N1 whole entry): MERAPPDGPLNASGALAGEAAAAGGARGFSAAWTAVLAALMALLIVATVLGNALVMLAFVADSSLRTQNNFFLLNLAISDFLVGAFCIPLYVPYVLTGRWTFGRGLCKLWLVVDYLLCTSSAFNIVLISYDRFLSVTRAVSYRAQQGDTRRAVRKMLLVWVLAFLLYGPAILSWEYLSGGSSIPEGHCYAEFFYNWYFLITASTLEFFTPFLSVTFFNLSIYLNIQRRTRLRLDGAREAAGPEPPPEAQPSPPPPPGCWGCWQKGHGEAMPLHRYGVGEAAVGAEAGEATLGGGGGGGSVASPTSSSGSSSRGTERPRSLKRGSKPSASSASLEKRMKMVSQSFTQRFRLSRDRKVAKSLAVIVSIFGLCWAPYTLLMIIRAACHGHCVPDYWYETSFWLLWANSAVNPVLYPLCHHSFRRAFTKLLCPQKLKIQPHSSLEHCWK
In short: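 CHO cells stably expressing human H3R. Agonist response is given as a percent of the response to the reference H3R agonist. Results are mean ± SEM, n = 3.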

Histamine H1 receptor = Histamine H1 receptor (Homo sapiens, UniProt P35367); assay: Inhibition of histamine H1 receptor
Sequence of Histamine H1 receptor (P35367 whole entry): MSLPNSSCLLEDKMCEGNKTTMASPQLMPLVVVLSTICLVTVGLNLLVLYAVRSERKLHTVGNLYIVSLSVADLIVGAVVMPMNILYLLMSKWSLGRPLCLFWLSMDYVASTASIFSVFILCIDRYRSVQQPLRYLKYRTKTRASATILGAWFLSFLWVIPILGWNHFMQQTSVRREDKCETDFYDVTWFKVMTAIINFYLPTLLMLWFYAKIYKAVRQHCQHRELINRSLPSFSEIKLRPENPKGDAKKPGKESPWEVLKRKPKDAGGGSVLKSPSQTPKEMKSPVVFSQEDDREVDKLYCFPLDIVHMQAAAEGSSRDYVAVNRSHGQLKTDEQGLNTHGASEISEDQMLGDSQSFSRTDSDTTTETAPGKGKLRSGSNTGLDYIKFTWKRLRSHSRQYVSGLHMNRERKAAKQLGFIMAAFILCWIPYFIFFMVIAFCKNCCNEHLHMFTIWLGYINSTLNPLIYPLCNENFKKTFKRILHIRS

D(3) dopamine receptor = D(3) dopamine receptor (Homo sapiens, UniProt P35462); assay: Inhibition of dopamine D3 receptor
Sequence of D(3) dopamine receptor (P35462 whole entry): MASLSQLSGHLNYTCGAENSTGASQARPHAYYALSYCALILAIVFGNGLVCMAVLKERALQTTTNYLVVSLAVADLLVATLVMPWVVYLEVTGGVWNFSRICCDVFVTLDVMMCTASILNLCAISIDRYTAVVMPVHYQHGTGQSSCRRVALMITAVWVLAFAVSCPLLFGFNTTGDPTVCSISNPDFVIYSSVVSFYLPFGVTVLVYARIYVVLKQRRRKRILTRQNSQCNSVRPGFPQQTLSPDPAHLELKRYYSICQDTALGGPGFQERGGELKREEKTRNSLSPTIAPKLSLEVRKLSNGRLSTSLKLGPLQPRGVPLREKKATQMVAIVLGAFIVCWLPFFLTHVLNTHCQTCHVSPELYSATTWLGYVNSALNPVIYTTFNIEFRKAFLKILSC

[2] = target: T2, 5-hydroxytryptamine receptor 1A (Homo sapiens, UniProt P08908); assay: Inhibition of 5HT1A receptor
T2 sequence (P08908 whole entry): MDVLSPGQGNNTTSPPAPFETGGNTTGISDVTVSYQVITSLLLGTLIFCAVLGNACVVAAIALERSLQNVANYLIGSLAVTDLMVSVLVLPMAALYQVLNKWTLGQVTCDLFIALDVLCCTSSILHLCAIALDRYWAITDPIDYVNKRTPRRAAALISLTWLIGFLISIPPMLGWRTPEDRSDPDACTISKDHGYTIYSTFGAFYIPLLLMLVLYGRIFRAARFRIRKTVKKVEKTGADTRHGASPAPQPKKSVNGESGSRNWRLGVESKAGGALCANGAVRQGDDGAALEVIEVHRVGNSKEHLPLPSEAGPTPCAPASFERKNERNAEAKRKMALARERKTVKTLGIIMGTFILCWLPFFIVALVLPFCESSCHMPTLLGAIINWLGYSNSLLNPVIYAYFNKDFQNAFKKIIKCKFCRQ

Mus musculus [3] = assay: In-vivo agonist activity at histamine H3 receptor in ddY mouse assessed as N-tele-methylhistamine level per gram of brain at 1 mg/kg, po by gas chromatography (RVb = 315 +/- 20 ng); assay type: functional, organism-based; design: dose 1 mg/kg
Mus musculus [4] = assay: Antistress activity against isolation-induced aggressive behavior in ICR mouse assessed as duration of attacks to intruder mouse at 30 mg/kg, po measured for 10 mins by resident-intruder test (RVb = 54.5 +/- 6.7 sec); assay type: functional
Histamine H2 receptor = Histamine H2 receptor (Homo sapiens, UniProt P25021); assay: Inhibition of histamine H2 receptor
Sequence of Histamine H2 receptor (P25021 whole entry): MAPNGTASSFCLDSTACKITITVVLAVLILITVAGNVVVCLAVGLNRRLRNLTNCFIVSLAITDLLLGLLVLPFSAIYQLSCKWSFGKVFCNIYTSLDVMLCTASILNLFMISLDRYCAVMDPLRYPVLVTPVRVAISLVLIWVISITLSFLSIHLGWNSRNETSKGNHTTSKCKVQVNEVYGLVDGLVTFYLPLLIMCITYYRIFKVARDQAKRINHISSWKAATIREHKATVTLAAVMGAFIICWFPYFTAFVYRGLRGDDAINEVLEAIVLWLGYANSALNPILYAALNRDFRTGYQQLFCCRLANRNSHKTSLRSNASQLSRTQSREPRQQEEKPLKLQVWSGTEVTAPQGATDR

[5] = target: T3, 5-hydroxytryptamine receptor 3A (Homo sapiens, UniProt P46098); assay: Inhibition of 5HT3 receptor
T3 sequence (P46098 whole entry): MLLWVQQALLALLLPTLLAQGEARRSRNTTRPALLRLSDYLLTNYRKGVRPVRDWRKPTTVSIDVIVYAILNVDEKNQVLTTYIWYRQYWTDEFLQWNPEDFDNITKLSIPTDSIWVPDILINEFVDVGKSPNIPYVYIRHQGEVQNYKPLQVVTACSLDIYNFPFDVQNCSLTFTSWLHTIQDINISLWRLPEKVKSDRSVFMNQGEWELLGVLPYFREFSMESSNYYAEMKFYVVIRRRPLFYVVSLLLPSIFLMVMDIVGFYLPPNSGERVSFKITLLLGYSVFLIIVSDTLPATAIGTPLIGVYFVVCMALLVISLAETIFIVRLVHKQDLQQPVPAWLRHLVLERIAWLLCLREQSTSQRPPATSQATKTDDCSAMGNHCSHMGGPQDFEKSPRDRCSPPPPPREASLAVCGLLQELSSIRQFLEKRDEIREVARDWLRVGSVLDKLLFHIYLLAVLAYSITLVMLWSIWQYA

[6] = Half life in Wistar rat at 2 mg/kg, iv after 6 hrs by LC-MS/MS analysis; assay type: ADME, organism-based; design: dose 2 mg/kg, route intravenous; details: in vivo
In short: (§1)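 Rats received 2 mg/kg iv, with n = 2. Total clearance (L/h/kg), steady-state volume of distribution (L/kg) and half-life (h) were derived.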

[7] = target: Muscarinic acetylcholine receptor M3 (Homo sapiens, UniProt P20309); assay: Inhibition of muscarinic M3 receptor
Sequence of Muscarinic acetylcholine receptor M3 (P20309 whole entry): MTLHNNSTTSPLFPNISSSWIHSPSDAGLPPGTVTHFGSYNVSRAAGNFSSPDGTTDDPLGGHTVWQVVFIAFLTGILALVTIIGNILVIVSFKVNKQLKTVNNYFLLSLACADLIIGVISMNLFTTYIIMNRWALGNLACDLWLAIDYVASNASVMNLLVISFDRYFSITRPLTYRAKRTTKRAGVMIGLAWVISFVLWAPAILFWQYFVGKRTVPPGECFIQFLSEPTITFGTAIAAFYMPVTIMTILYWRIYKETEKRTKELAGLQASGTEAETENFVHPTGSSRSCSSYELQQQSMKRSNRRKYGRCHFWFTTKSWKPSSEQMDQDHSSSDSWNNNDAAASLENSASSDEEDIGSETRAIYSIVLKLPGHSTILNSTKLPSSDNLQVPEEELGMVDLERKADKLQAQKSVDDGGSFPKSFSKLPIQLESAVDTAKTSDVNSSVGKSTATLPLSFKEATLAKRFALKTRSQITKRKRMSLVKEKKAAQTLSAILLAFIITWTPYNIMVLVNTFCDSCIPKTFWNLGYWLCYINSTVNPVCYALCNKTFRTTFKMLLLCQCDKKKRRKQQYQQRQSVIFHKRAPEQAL

Mus musculus [8] = assay: In-vivo agonist activity at histamine H3 receptor in ddY mouse assessed as N-tele-methylhistamine level per gram of brain at 5 mg/kg, po by gas chromatography (RVb = 315 +/- 20 ng); assay type: functional, organism-based; design: dose 5 mg/kg
Mus musculus [9] = assay: In-vivo agonist activity at histamine H3 receptor in ddY mouse assessed as N-tele-methylhistamine level per gram of brain at 30 mg/kg, po by gas chromatography (RVb = 315 +/- 20 ng); assay type: functional, organism-based; design: dose 30 mg/kg
D(1A) dopamine receptor = D(1A) dopamine receptor (Homo sapiens, UniProt P21728); assay: Inhibition of dopamine D1 receptor
Sequence of D(1A) dopamine receptor (P21728 whole entry): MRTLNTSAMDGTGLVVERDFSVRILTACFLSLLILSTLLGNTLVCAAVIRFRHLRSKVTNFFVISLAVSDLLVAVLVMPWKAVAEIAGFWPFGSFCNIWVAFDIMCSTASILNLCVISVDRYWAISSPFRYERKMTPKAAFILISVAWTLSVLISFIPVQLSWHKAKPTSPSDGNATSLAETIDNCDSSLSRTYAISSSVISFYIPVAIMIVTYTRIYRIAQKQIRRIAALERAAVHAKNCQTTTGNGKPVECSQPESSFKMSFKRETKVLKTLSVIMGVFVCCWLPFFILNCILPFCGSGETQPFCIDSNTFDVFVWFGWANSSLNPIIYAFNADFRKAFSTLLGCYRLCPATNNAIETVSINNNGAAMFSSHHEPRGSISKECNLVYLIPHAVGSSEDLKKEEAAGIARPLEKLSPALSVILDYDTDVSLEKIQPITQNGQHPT

[10] = Metabolic stability in rat liver S9 fraction assessed as […] after 60 mins by HPLC analysis; assay type: ADME, subcellular; details: s9, 1 h
In short: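 Rat S9 metabolic activity was expressed as pmol/min/mg protein, reported as mean ± SEM with n = 3.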

Cytochrome P450 2C19 = Cytochrome P450 2C19 (Homo sapiens, UniProt P33261); assay: Inhibition of human CYP2C19 expressed in insect cell microsome after 30 mins by fluorescence assay; assay type: ADME, microsomes
Cytochrome P450 3A4 = Cytochrome P450 3A4 (Homo sapiens, UniProt P08684); assay: Inhibition of human CYP3A4 expressed in insect cell microsome after 30 mins by fluorescence assay; assay type: ADME, microsomes
[11] = Oral bioavailability in Wistar rat at 5 mg/kg after 24 hrs by LC-MS/MS analysis; assay type: ADME, organism-based; details: in vivo
In short: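 In rat, an oral dose of 5 mg/kg (n = 2) was used to determine AUC0-inf and bioavailability (%).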

[12] = Total clearance in Wistar rat at 2 mg/kg, iv after 6 hrs by LC-MS/MS analysis; assay type: ADME, organism-based; design: dose 2 mg/kg, route intravenous; details: in vivo; in short: as §1
[13] = target: 5-hydroxytryptamine receptor 2A (Homo sapiens, UniProt P28223); assay: Inhibition of 5HT2A receptor
Sequence of 5-hydroxytryptamine receptor 2A (P28223 whole entry): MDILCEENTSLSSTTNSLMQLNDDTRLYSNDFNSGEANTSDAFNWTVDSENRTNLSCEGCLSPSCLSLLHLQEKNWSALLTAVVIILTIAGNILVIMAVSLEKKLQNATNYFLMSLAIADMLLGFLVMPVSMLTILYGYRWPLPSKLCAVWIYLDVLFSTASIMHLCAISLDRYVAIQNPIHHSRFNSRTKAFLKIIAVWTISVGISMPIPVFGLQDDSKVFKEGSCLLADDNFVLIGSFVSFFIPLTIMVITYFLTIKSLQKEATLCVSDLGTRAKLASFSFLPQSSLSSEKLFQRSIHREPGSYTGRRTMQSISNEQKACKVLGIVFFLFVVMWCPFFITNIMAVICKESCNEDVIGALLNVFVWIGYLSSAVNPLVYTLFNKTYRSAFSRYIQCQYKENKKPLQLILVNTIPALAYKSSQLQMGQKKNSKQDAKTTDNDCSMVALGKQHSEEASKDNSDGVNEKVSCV

[14] = Ratio of drug level in brain to plasma in Wistar rat at 5 mg/kg, po after 1 hr; assay type: ADME, organism-based; design: dose 5 mg/kg, route oral; details: brain and plasma, read-out: BPR
In short: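 Brain/plasma concentration ratio was determined in rats 1 h after administration, with n = 2.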

[15] = target: Beta-2 adrenergic receptor (Homo sapiens, UniProt P07550); assay: Inhibition of beta2 adrenergic receptor
Sequence of Beta-2 adrenergic receptor (P07550 whole entry): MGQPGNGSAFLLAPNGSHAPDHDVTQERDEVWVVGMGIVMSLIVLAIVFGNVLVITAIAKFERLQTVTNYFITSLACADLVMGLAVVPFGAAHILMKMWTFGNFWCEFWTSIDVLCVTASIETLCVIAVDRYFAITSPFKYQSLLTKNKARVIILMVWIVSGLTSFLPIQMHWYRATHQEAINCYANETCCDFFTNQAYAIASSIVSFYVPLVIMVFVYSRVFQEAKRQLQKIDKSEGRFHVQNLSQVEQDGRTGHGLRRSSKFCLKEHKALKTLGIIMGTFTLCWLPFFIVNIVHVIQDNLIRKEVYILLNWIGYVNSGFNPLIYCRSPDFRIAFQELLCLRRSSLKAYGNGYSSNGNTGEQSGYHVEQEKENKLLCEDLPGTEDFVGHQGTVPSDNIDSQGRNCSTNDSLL

Mus musculus [16] = assay: Antistress activity against isolation-induced aggressive behavior in ICR mouse assessed as duration of attacks to intruder mouse at 3 mg/kg, po measured for 10 mins by resident-intruder test (RVb = 54.5 +/- 6.7 sec); assay type: functional
D(2) dopamine receptor = D(2) dopamine receptor (Homo sapiens, UniProt P14416); assay: Inhibition of dopamine D2 receptor
Sequence of D(2) dopamine receptor (P14416 whole entry): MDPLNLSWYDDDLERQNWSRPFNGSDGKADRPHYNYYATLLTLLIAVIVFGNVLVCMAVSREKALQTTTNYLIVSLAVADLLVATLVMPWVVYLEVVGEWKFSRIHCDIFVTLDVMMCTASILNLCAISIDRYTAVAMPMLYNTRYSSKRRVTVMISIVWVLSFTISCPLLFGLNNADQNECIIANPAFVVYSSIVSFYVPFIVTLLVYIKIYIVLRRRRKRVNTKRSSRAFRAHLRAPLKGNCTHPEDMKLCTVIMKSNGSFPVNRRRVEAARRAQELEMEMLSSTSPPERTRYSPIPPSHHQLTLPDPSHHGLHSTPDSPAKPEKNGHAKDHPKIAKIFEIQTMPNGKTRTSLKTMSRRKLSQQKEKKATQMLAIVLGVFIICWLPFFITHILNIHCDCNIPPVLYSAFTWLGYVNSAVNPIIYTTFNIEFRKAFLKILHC

Cytochrome P450 1A2 = target: T4, Cytochrome P450 1A2 (Homo sapiens, UniProt P05177); assay: Inhibition of human CYP1A2 expressed in insect cell microsome after 15 mins by fluorescence assay; assay type: ADME, microsomes
T4 sequence (P05177 whole entry): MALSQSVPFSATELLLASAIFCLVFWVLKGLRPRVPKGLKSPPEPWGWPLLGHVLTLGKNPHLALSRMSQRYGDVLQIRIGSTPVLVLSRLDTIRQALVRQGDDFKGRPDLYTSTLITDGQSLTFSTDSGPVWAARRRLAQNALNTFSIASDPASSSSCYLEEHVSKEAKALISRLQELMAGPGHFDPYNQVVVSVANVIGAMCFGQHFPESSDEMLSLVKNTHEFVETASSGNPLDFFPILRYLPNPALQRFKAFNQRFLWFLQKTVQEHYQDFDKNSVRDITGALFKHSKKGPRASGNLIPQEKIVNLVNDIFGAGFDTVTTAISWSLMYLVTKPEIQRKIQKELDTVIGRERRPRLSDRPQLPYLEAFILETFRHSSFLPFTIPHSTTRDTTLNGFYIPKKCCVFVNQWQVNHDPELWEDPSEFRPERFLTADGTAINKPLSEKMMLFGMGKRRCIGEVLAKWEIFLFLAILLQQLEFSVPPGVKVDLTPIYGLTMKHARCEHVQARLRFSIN

[17] = Inhibition of alpha1 adrenergic receptor
Histamine H3 receptor [18] = target: T1, Histamine H3 receptor; assay: Displacement of [3H[N-alpha-methylhistamine form human recombinant histamine H3 receptor expressed in CHO cells after 1 hr by liquid scintillation counting; assay type: cell-based
In short: (§2)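 Used CHO cells stably expressing the human H3R for both affinity (pKi) and functional agonist measurements. Each value is the mean ± SEM of n = 3.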

Histamine H4 receptor = Histamine H4 receptor (Homo sapiens, UniProt Q9H3N8); assay: Inhibition of human recombinant histamine H4 receptor expressed in CHO cells; assay type: cell-based
Sequence of Histamine H4 receptor (Q9H3N8 whole entry): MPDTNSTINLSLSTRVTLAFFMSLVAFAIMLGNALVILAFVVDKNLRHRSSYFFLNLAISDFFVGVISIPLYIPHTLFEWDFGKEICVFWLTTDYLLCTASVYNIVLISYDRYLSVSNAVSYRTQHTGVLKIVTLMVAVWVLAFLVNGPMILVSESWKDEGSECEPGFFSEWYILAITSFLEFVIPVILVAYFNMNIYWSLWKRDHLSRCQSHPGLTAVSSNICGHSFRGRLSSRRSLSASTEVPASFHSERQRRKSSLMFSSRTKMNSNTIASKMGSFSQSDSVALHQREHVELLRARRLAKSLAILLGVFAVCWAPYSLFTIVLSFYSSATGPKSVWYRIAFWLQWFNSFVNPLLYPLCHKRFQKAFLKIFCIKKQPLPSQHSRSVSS

[19] = target: T5, Muscarinic acetylcholine receptor M1 (Homo sapiens, UniProt P11229); assay: Inhibition of muscarinic M1 receptor
T5 sequence (P11229 whole entry): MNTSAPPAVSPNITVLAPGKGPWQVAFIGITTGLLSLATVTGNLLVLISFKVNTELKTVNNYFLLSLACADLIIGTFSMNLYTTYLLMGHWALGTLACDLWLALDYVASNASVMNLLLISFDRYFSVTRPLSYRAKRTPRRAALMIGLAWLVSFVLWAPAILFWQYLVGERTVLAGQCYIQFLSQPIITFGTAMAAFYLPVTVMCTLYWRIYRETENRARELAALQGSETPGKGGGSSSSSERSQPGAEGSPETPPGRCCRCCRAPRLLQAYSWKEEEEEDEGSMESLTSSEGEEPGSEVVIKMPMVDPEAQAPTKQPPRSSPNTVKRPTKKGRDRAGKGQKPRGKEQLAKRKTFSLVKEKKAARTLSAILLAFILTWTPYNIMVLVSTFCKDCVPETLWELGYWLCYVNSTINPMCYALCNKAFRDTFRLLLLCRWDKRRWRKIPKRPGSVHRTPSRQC

[20] = Volume of distribution at steady state in Wistar rat at 2 mg/kg, iv after 6 hrs by LC-MS/MS analysis; assay type: ADME, organism-based; design: dose 2 mg/kg, route intravenous; details: in vivo, read-out: Vdss; in short: as §1
Cytochrome P450 2D6 = Cytochrome P450 2D6 (Homo sapiens, UniProt P10635); assay: Inhibition of human CYP2D6 expressed in insect cell microsome after 30 mins by fluorescence assay; assay type: ADME, microsomes
Sequence of Cytochrome P450 2D6 (P10635 whole entry): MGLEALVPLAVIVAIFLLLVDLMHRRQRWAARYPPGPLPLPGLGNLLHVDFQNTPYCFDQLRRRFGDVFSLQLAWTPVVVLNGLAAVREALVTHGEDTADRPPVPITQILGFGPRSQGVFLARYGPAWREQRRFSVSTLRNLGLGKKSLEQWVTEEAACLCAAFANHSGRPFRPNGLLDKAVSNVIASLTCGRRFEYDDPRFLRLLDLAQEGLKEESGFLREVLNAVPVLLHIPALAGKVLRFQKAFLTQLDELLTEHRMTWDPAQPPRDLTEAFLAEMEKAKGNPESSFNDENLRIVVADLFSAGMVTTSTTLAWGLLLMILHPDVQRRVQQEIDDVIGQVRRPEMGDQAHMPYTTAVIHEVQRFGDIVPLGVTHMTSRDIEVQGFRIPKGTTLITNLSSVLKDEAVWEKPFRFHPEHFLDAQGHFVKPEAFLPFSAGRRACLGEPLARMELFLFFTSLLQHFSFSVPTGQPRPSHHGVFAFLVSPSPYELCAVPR

[21] = target: Beta-1 adrenergic receptor (Homo sapiens, UniProt P08588); assay: Inhibition of beta-1 adrenergic receptor
Histamine H3 receptor [22] = target: T1, Histamine H3 receptor; assay: Agonist activity at human recombinant histamine H3 receptor expressed in CHO cells assessed as [35S]GTPgammaS binding after 1 hr by liquid scintillation counting; assay type: functional, cell-based; in short: as §2

For `c1ccc(NCCc2c[nH]cn2)cc1`, the Activity (Histamine H3 receptor [1]) was 42%.
For `CC(C)(C)c1ccc(SCCc2c[nH]cn2)cc1`, the Ki (Histamine H1 receptor) was > 1000 nM, the Ki (D(3) dopamine receptor) was > 1000 nM and the Ki [2] was > 1000 nM. The Nτ-methylhistamine level (Mus musculus [3]) was 298 ng/g, the Time (Mus musculus [4]) was 16.3 s and the Ki (Histamine H2 receptor) was > 1000 nM. For the same molecule, the Ki [5] was > 1000 nM, the half-life [6] was 1 h and the Ki [7] was > 1000 nM. For the same molecule, the Nτ-methylhistamine level (Mus musculus [8]) was 92 ng/g, the Nτ-methylhistamine level (Mus musculus [9]) was 96 ng/g and the Ki (D(1A) dopamine receptor) was > 1000 nM. The Stability [10] was 13 pmol/min, the IC50 (Cytochrome P450 2C19) was 8.5 nM and the IC50 (Cytochrome P450 3A4) was 470 nM. The bioavailability [11] was 53.5%, the clearance [12] was 46.7 mL/min/kg and the Ki [13] was > 1000 nM. The Kp at 1 h [14] was 6, the Ki [15] was > 1000 nM and the Time (Mus musculus [16]) was 42.9 s. The Ki (D(2) dopamine receptor) was > 1000 nM, the IC50 (Cytochrome P450 1A2) was 680 nM and the Ki [17] was > 1000 nM. For the same molecule, the Ki (Histamine H3 receptor [18]) was 0.17 nM, the Ki (Histamine H4 receptor) was 1.1 nM and the Ki [19] was > 1000 nM. It also gave an Activity (Histamine H3 receptor [1]) of 77%, a Vd [20] of 3.4 L/kg and an IC50 (Cytochrome P450 2D6) of 680 nM. For the same molecule, the Ki [21] was > 1000 nM and the EC50 (Histamine H3 receptor [22]; read-out: EC50) was 0.75 nM.
In the case of `c1ncc(CCNc2ccc(C3CCCCC3)cc2)[nH]1`, the Ki (Histamine H3 receptor [18]) is reported as 4.1 nM.
In the case of `c1nc(CCNc2ccc(C3CCCCC3)cc2)c[nH]1`, the Activity (Histamine H3 receptor [1]) is reported as “inactive” and the EC50 (Histamine H3 receptor [22]; cho) is reported as “Not Active”.
With `Cc1ccc(NCCc2c[nH]cn2)cc1` the Activity (Histamine H3 receptor [1]) was 49%.
With `FC(F)(F)c1ccc(NCCc2c[nH]cn2)cc1` the Ki (Histamine H3 receptor [18]) was 1.1 nM, the Activity (Histamine H3 receptor [1]) was 56% and the EC50 (Histamine H3 receptor [22]; read-out: EC50) was 19 nM.
Molecule `CC(C)(C)c1ccc(NCCc2c[nH]cn2)cc1` has an Activity (Histamine H3 receptor [1]) of 70%.
For `Cc1ccc(NCCc2cnc[nH]2)cc1C`, the Ki (Histamine H3 receptor [18]) was 9.9 nM and the EC50 (Histamine H3 receptor [22]; read-out: EC50) was 25 nM.
Work on `Cc1ccc(NCCc2cnc[nH]2)cc1` yielded a Ki (Histamine H3 receptor [18]) of 14 nM and an EC50 (Histamine H3 receptor [22]; read-out: EC50) of 88 nM.
